{
  "source": "ChEMBL document CHEMBL1142521",
  "about": "(J Med Chem, 2008)",
  "key": {"[1]": {"test": "Inhibition of Hedgehog pathway-dependent oxysterol-induced mouse C3 H10T1/2 cell differentiation assessed as alkaline phosphatase production after 72 hrs", "format": "functional, cell-based", "details": "C3H 10T1/2, 72 h", "in_short": "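Murine progenitor C3H10T1/2 cells were induced with oxysterol to differentiate into osteoblasts in culture, and Hh pathway inhibition was taken as the effect on this differentiation. The number of determinations is reported per value.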"}, "[2]": {"test": "Chemical stability in Bronsted and Lewis acid", "format": "physicochemical"}, "[3]": {"test": "Chemical stability in simulated gastric fluid after 60 mins", "format": "physicochemical", "details": "read-out: Stability", "in_short": "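Test material incubated in simulated gastric fluid for 60 min; read-out is the percentage of parent compound remaining.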"}, "[4]": {"test": "Oral bioavailability in CD1 mouse at 5 mg/kg by LC-MS/MS analysis", "format": "ADME, organism-based", "details": "in vivo", "in_short": "(§1)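 Hydrochloride salt was dissolved in sterile water for injection containing 30% (w/w) 2-hydroxypropyl-β-cyclodextrin and given to CD-1 mice intravenously and orally. Plasma was sampled at selected time points, proteins were precipitated, and drug levels were quantified by LC-MS/MS.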"}, "[5]": {"test": "Elimination half life in CD1 mouse at 5 mg/kg, po by LC-MS/MS analysis", "format": "ADME, organism-based", "design": "dose 5 mg/kg, route oral", "details": "in vivo, read-out: beta t1/2 (converted)", "in_short": "as §1"}, "Mus musculus": {"test_system": "Mus musculus", "test": "Volume of distribution in CD1 mouse at 5 mg/kg, po by LC-MS/MS analysis", "format": "ADME, organism-based", "design": "dose 5 mg/kg, route oral", "details": "in vivo", "in_short": "as §1"}},
  "data": [
    {"smiles": "CC1=C2C[C@H]3[C@@H](CCC4=CC(=O)CC[C@@]43C)[C@@H]2CC[C@@]2(C1)O[C@@H]1C[C@H](C)CN(Cc3ccccc3)[C@H]1[C@H]2C", "values": [
      {"measurement": "EC50", "setting": "[1]", "value": "> 2", "unit": "µM"}
    ]},
    {"smiles": "CC(=O)N1C[C@@H](C)C[C@H]2O[C@]3(CC[C@@H]4C(=C(C)C3)C[C@H]3[C@H]4CCC4=CC(=O)CC[C@@]43C)[C@H](C)[C@@H]21", "values": [
      {"measurement": "EC50", "setting": "[1]", "value": 0.12, "unit": "µM"}
    ]},
    {"smiles": "CC1=C2C[C@H]3[C@@H](CCC4=CC(=O)CC[C@@]43C)[C@@H]2CC[C@@]2(C1)O[C@@H]1C[C@H](C)CN(C)[C@H]1[C@H]2C", "values": [
      {"measurement": "EC50", "setting": "[1]", "value": 0.4, "unit": "µM"}
    ]},
    {"smiles": "CC1=C2C[C@H]3[C@@H](CCC4=CC(=O)CC[C@@]43C)[C@@H]2CC[C@@]2(C1)O[C@@H]1C[C@H](C)CN(CCOCCO)[C@H]1[C@H]2C", "values": [
      {"measurement": "EC50", "setting": "[1]", "value": "> 1", "unit": "µM"}
    ]},
    {"smiles": "C[C@@H]1CN[C@H]2[C@@H](C)[C@@]3(CC[C@H]4[C@@H]5CC=C6C[C@@H](O)CC[C@]6(C)[C@H]5C[C@@]45C[C@]53C)O[C@@H]2C1", "note": "[CYCLOPROPYL CYCLOPAMINE]", "values": [
      {"measurement": "Stability", "setting": "[2]", "value": "Stable"},
      {"measurement": "EC50", "setting": "[1]", "value": "> 2", "unit": "µM"}
    ]},
    {"smiles": "CC1=C2C[C@H]3[C@@H](CC=C4C[C@@H](O)CC[C@@]43C)[C@@H]2CC[C@]12O[C@@H]1C[C@H](C)CN[C@H]1[C@H]2C", "note": "[CYCLOPAMINE]", "values": [
      {"measurement": "EC50", "setting": "[1]", "value": 0.17, "unit": "µM"},
      {"measurement": "remaining at 1 h", "setting": "[3]", "value": 60, "unit": "%"}
    ]},
    {"smiles": "CC1=C2C[C@H]3[C@@H](CCC4=CC(=O)CC[C@@]43C)[C@@H]2CC[C@@]2(C1)O[C@@H]1C[C@H](C)CN[C@H]1[C@H]2C.Cl", "values": [
      {"measurement": "bioavailability", "setting": "[4]", "value": 80, "unit": "%"},
      {"measurement": "half-life", "setting": "[5]", "value": 3.2, "unit": "h"},
      {"measurement": "Vd", "setting": "Mus musculus", "value": 18, "unit": "L/kg"}
    ]},
    {"smiles": "CC1=C2C[C@H]3[C@@H](CCC4=CC(=O)CC[C@@]43C)[C@@H]2CC[C@@]2(C1)O[C@@H]1C[C@H](C)CN(O)[C@H]1[C@H]2C", "values": [
      {"measurement": "EC50", "setting": "[1]", "value": 0.8, "unit": "µM"}
    ]},
    {"smiles": "CC1=C2C[C@H]3[C@@H](CCC4=CC(=O)CC[C@@]43C)[C@@H]2CC[C@@]2(C1)O[C@@H]1C[C@H](C)CN[C@H]1[C@H]2C", "values": [
      {"measurement": "EC50", "setting": "[1]", "value": 0.2, "unit": "µM"},
      {"measurement": "remaining at 1 h", "setting": "[3]", "value": 98, "unit": "%"}
    ]},
    {"smiles": "COCCOCCN1C[C@@H](C)C[C@H]2O[C@]3(CC[C@@H]4C(=C(C)C3)C[C@H]3[C@H]4CCC4=CC(=O)CC[C@@]43C)[C@H](C)[C@@H]21", "values": [
      {"measurement": "EC50", "setting": "[1]", "value": 0.4, "unit": "µM"}
    ]},
    {"smiles": "CC1=C2C[C@H]3[C@@H](CCC4=CC(=O)CC[C@@]43C)[C@@H]2CC[C@@]2(C1)O[C@@H]1C[C@H](C)CN(CCNC(=O)CCCCCNC(=O)CCc3ccccc3)[C@H]1[C@H]2C", "values": [
      {"measurement": "EC50", "setting": "[1]", "value": 0.01, "unit": "µM"}
    ]},
    {"smiles": "CC1=C2C[C@H]3[C@@H](CCC4=CC(=O)CC[C@@]43C)[C@@H]2CC[C@@]2(C1)O[C@@H]1C[C@H](C)CN(CCNC(=O)CCc3ccccc3)[C@H]1[C@H]2C", "values": [
      {"measurement": "EC50", "setting": "[1]", "value": 0.02, "unit": "µM"}
    ]},
    {"smiles": "C[C@H]1C[C@H]2O[C@]3(CC[C@H]4[C@@H]5CC=C6C[C@@H](O)CC[C@]6(C)[C@H]5C[C@@]45C[C@]53C)[C@H](C)[C@@H]2N(C(=O)OCC2c3ccccc3-c3ccccc32)C1", "values": [
      {"measurement": "Stability", "setting": "[2]", "value": "Stable"}
    ]},
    {"smiles": "CC1=C2C[C@H]3[C@@H](CC=C4C[C@@H](O)CC[C@@]43C)[C@@H]2CC[C@@]2(C1)O[C@@H]1C[C@H](C)CN[C@H]1[C@H]2C", "values": [
      {"measurement": "EC50", "setting": "[1]", "value": "> 2.5", "unit": "µM"}
    ]},
    {"smiles": "CC1=C2C[C@H]3[C@@H](CCC4=CC(=O)CC[C@@]43C)[C@@H]2CC[C@@]2(C1)O[C@@H]1C[C@H](C)CN(CCCl)[C@H]1[C@H]2C", "values": [
      {"measurement": "EC50", "setting": "[1]", "value": "> 2.5", "unit": "µM"}
    ]}
  ]
}
